Where two headings read alike, the source gives them in different places.
Key:
J774.2 macrophages = assay: Cytotoxicity in J774.2 macrophages; format: cell-based; conditions: read-out: Toxicity in macrophages IC50
Vero cells = assay: Cytotoxicity in Vero cells; format: cell-based; conditions: read-out: Vero cells toxicity IC50
Summary of the method: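 Vero cells were grown in RPMI + 10% inactivated FBS at 37 °C in humidified 5% CO2. They were resuspended at 1×10^5 cells/mL, cultured 2 days, then given fresh medium with test compound for 72 h. Viability was read by flow cytometry. IC50 was derived by linear regression from Kc values; results average four determinations.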

[1] = system: Leishmania infantum promastigote forms; assay: In vitro activity on promastigote; format: cell-based; conditions: for Selectivity index Promastigote forms: L. infantum, IC50 macrophages toxicity/IC50 activity; for IC50: Leishmania infantum, read-out: Activity IC50 Promastigote forms
[2] = system: Leishmania donovani promastigote forms; assay: In vitro activity on promastigote; format: cell-based; conditions: for IC50: Leishmania donovani, read-out: Activity IC50 Promastigote forms; for Selectivity index Promastigote forms: L. donovani, IC50 macrophages toxicity/IC50 activity
Summary of the method: (§1)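 Extracellular promastigotes were tested at 1, 10, 25 and 200 µM, and IC50 was derived by linear regression from Kc values, averaging four determinations.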

[3] = system: Leishmania braziliensis promastigote forms; assay: In vitro activity on promastigote; format: cell-based; conditions: for Selectivity index Promastigote forms: L. braziliensis, IC50 macrophages toxicity/IC50 activity; for IC50: Leishmania braziliensis, read-out: Activity IC50 Promastigote forms
Summary of the method: as §1

[4] = system: Trypanosoma cruzi SN3 epimastigote forms; assay: Epimastigote assay, T. cruzi SN3; format: cell-based; conditions: for Selectivity index Epimastigote forms: T. cruzi SN3, IC50 Vero cell toxicity/IC50 activity; for IC50: Trypanosoma cruzi, read-out: Activity IC50 Epimastigote forms
Summary of the method: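 SN3 epimastigotes (Rhodnius prolixus isolate, Colombia) were grown at 28 °C in Grace's Insect Medium + 10% inactivated FBS. Exponential-phase cells were plated at 5×10^4 parasites/well with test compound in MTL medium at 100, 50, 25, 12,5 and 6,25 µM. Counts after 72 h used a Neubauer chamber. IC50 came from linear regression of Kc values; SI = Vero IC50/epimastigote IC50.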

[5] = system: Trypanosoma cruzi SN3 amastigote forms; assay: Amastigote assay, T. cruzi SN3; format: cell-based; conditions: for Selectivity index Amastigote forms: T. cruzi SN3, IC50 Vero cell toxicity/IC50 activity; for IC50: Trypanosoma cruzi, read-out: Activity IC50 Amastigote forms
Summary of the method: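 Vero cells in RPMI + 10% inactivated FBS (37 °C, 5% CO2) were seeded at 1×10^4 cells/well on coverslips for 2 days. They were infected 10:1 with SN3 metacyclic forms, obtained by 12-day culture of epimastigotes at 28 °C in modified Grace's medium (~40% metacyclic). After 24 h, cells were washed and exposed to 6.25–100 µM for 72 h. Giemsa-stained amastigotes were counted; IC50 from four determinations; SI used Vero IC50.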

[6] = system: Leishmania braziliensis amastigote forms; assay: In vitro activity on amastigote; format: cell-based; conditions: for Selectivity index Amastigote forms: L. braziliensis, IC50 macrophages toxicity/IC50 activity; for IC50: Leishmania braziliensis, read-out: Activity IC50 Amastigote forms
Summary of the method: (§2)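 J774.2 macrophages were infected with promastigotes, which became intracellular amastigotes within 1 day; test compounds were then added. IC50 came from linear regression of Kc values at 1, 10, 25 and 200 µM, averaging four determinations.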

[7] = system: Leishmania donovani amastigote forms; assay: In vitro activity on amastigote; format: cell-based; conditions: for Selectivity index Amastigote forms: L. donovani, IC50 macrophages toxicity/IC50 activity; for IC50: Leishmania donovani, read-out: Activity IC50 Amastigote forms
Summary of the method: as §2

[8] = system: Leishmania infantum amastigote forms; assay: In vitro activity on amastigote; format: cell-based; conditions: for Selectivity index Amastigote forms: L. infantum, IC50 macrophages toxicity/IC50 activity; for IC50: Leishmania infantum, read-out: Activity IC50 Amastigote forms
[9] = system: Trypanosoma cruzi SN3 trypomastigote forms; assay: Trypomastigote activity, T. cruzi SN3; format: cell-based; conditions: for Selectivity index Trypomastigote forms: T. cruzi SN3, IC50 Vero cell toxicity/IC50 activity; for IC50: Trypanosoma cruzi, read-out: Activity IC50 Trypomastigote forms
[10] = system: Fe-SOD in L. infantum promastigotes; assay: Fe-SOD inhibition, L. infantum; format: biochemical, Leishmania infantum; conditions: extent reached in the tested concentration range (Figure 6)
Summary of the method: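 Promastigotes or T. cruzi epimastigotes were grown in MTL (HBSS + 10% heat-inactivated FBS) at 26 °C to ~1×10^7/mL. Log-phase cells were pelleted and held 24 h at 27 °C to excrete SOD. Filtered supernatant was fractionated with 35% then 85% ammonium sulphate and desalted on Sephadex G-25. Activity was measured as NBT reduction (methionine, riboflavin, Triton X-100) at 560 nm before and after 10 min UV illumination.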

[11] = J774.2 macrophages after 72 h of culture (Table 1)
[12] = Vero cells after 72 h of culture
[13] = Chlorocebus sabaeus, Vero, 72 h

| Molecule | IC50 (J774.2 macrophages; Mus musculus, J774.2, 72 h) [µM] | Selectivity index Promastigote forms [1] | IC50 [1] [µM] | IC50 [2] [µM] | IC50 (Vero cells; [13]) [µM] | Selectivity index Promastigote forms [3] | IC50 [3] [µM] | Selectivity index Epimastigote forms [4] | IC50 [4] [µM] | Selectivity index Promastigote forms [2] | Selectivity index Amastigote forms [6] | IC50 [6] [µM] | Selectivity index Amastigote forms [7] | IC50 [7] [µM] | Selectivity index Amastigote forms [8] | IC50 [8] [µM] | also measured |
| --- | --- | --- | --- | --- | --- | --- | --- | --- | --- | --- | --- | --- | --- | --- | --- | --- | --- |
| 1‐[3‐(imidazol‐1‐yl)propylamino]pyridazine [1 b] | – | – | – | – | – | – | – | – | – | – | – | – | – | – | – | – | IC50 (J774.2 macrophages; [11]): 18.6 ± 1 µM; IC50 (Vero cells; [12]): 43.6 ± 2.7 µM |
| Clc1ccc(NCCc2c[nH]cn2)nn1 [1 c, N ‐(2‐(1H‐imidazol‐4‐yl)ethyl)‐6‐chloropyridazin‐3‐amine] | 17.1 ± 1.7 | 1 (1) | 19.9 ± 1.1 | 57.4 ± 4.1 | 39.6 ± 0.9 | 1 (1) | 28.1 ± 0.4 | 1 (1) | 30.5 ± 2.7 | – | – | – | – | – | – | – | – |
| Clc1ccc(NCCCn2ccnc2)nn1 [1 d, N ‐(3‐(1H‐imidazol‐1‐yl)propyl)‐6‐chloropyridazin‐3‐amine] | 19.3 ± 1.1 | 1 (1) | 15.3 ± 0.5 | 20.6 ± 2.3 | 33.2 ± 2.8 | 1 | 13.5 ± 0.3 | 3 (3) | 11.8 ± 0.6 | 1 (1) | – | – | – | – | – | – | – |
| c1ccc2c(NCCc3c[nH]cn3)nncc2c1 [1 e, 1‐[2‐(1H‐imidazol‐4‐yl)ethylamino]phthalazine] | 63.9 ± 3.6 | 6 | 10.2 | 9.6 ± 1.3 | 350 ± 7.7 | 4 | 14.5 ± 1.3 | 21 | 16.5 ± 0.6 | 7 | 8 | 8.1 ± 0.4 | 6 | 10.8 ± 1.1 | 9 | 7.4 ± 0.3 | Selectivity index Amastigote forms [5]: 24; IC50 [5]: 14.7 ± 1.1 µM; Selectivity index Trypomastigote forms [9]: 22; IC50 [9]: 15.9 ± 1.2 µM |
| c1ccc2c(NCCCn3ccnc3)nncc2c1 [1 f, 1‐[3‐(imidazol‐1‐yl)propylamino]phthalazine] | 211 ± 10.3 | 19 | 11.1 ± 0.4 | 52 ± 3.6 | 156 ± 4.6 | 12 | 17.8 ± 1.4 | 1 | 102 ± 4.1 | 4 | 14 | 15 ± 0.9 | 5 | 44.7 ± 5.6 | 20 | 10.7 ± 0.7 | Selectivity index Amastigote forms [5]: 3; IC50 [5]: 44.3 ± 2.7 µM; Selectivity index Trypomastigote forms [9]: 4; IC50 [9]: 40.8 ± 3.1 µM |
| c1ccc2[nH]c(CCNc3nnc(NCCc4nc5ccccc5[nH]4)c4ccccc34)nc2c1 [2 a, N 1,N4‐bis[2‐(1H‐benzo[d]imidazol‐2‐yl)ethyl]phthalazine‐1,4‐diamine] | 18.7 ± 1 | 1(1) | 19.9 ± 1.4 | 4.4 ± 0.2 | 38.7 ± 1.7 | 3 | 5.8 ± 0.2 | 1 (1) | 33.5 ± 1.6 | 4 | 4 | 4.4 ± 0.3 | – | – | – | – | – |
| Clc1nnc(NCCc2nc3ccccc3[nH]2)c2ccccc12 [2 b, N‐ [2‐(1H‐benzo[d]imidazol‐2‐yl)ethyl]‐4‐chlorophthalazin‐1‐amine] | 25.2 ± 1.7 | 1(1) | 24.5 ± 2.5 | 10.7 ± 0.4 | 35 | 4 | 6.1 ± 0.5 | 1 (1) | 30 ± 0.8 | 2 | 5 | 5.3 ± 0.4 | – | – | – | – | – |
| c1ccc2c(NCCc3cn4ccccc4n3)nnc(NCCc3cn4ccccc4n3)c2c1 [2 c, N 1,N4‐bis(2‐(imidazo[1,2‐a]pyridin‐2‐yl)ethyl)phthalazine‐1,4‐diamine] | 2.4 ± 0.1 | – | 18.7 ± 1.4 | 22.4 ± 1.3 | 19.6 ± 0.7 | – | 14.7 ± 0.6 | 1 (1) | 20.1 ± 1.3 | – | – | – | – | – | – | – | – |
| Clc1nnc(NCCc2cn3ccccc3n2)c2ccccc12 [2 d, 4‐chloro‐N‐(2‐(imidazo[1,2‐a]pyridin‐2‐yl)ethyl)phthalazin‐1‐amine] | 2.4 ± 0.3 | – | 21.8 ± 2.3 | 11.9 ± 0.7 | 23.8 ± 2.1 | – | 26.6 ± 5.4 | 1 (1) | 19.6 ± 0.8 | – | – | – | – | – | – | – | – |
| c1ccc2c(NCCc3c[nH]cn3)ncnc2c1 [3 a, N ‐[2‐(1H‐imidazol‐4‐yl)ethyl]‐quinazolin‐4‐amine] | 65.2 ± 3.3 | 2 | 27.7 ± 3 | 20.4 ± 2 | 112 ± 4.8 | 2 | 29.1 ± 2.3 | 4 | 25.9 ± 1.2 | 3 | 3 | 18.9 ± 1.6 | – | – | – | – | Selectivity index Amastigote forms [5]: 17; IC50 [5]: 6.7 ± 0.8 µM; Selectivity index Trypomastigote forms [9]: 26; IC50 [9]: 4.3 ± 0.3 µM |
| c1cnc(NCCCn2ccnc2)cn1 [4 b, N‐(3‐(1H‐imidazol‐1‐yl)propyl)pyrazin‐2‐amine] | 23.8 ± 1.9 | 15 | 1.6 ± 0.2 | 3.6 ± 0.4 | 26.8 ± 0.9 | 16 | 1.5 ± 0.2 | 2 (2) | 15.7 ± 0.5 | 7 | 10 | 2.3 ± 0.2 | 9 | 2.5 | 9 | 2.7 ± 0.1 | extent of inhibition of enzymatic activity [10]: more than 80% |
| c1cnc(NCCCCn2ccnc2)cn1 [4 c, N ‐(4‐(1H‐imidazol‐1‐yl)butyl)pyrazin‐2‐amine] | 22.3 ± 2.3 | 2 | 9.6 ± 0.8 | 7.4 ± 0.4 | 29.8 ± 1.6 | 2 | 10.7 ± 1.1 | 2 (2) | 17.9 ± 1.1 | 3 | 3 | 7.7 ± 0.5 | 4 | 5.5 ± 0.3 | 4 | 5.8 ± 0.2 | – |
| c1cnc(NCCCCCn2ccnc2)cn1 [4 d, N ‐(5‐(1H‐imidazol‐1‐yl)pentyl)pyrazin‐2‐amine] | 22 ± 1.7 | 4 | 5.8 ± 0.3 | 3.8 ± 0.3 | 37.2 ± 1.2 | 6 | 3.7 ± 0.1 | 2 (2) | 23.3 ± 0.7 | 6 | 5 | 4.1 ± 0.3 | 11 | 1.9 | 5 | 4 ± 0.4 | – |
| O=C(Cn1ccnc1[N+](=O)[O-])NCc1ccccc1 [BNZ, benznidazole, reference compound] | – | – | – | – | 13.6 ± 0.9 | – | – | 0.9 | 15.8 ± 1.1 | – | – | – | – | – | – | – | Selectivity index Amastigote forms [5]: 0.6; IC50 [5]: 23.3 ± 4.6 µM; Selectivity index Trypomastigote forms [9]: 2.2; IC50 [9]: 6.2 ± 0.7 µM |
| Glucantime [reference compound] | – | – | – | – | – | – | – | – | – | – | – | – | – | – | – | – | IC50 (J774.2 macrophages; [11]): 15.2 ± 1 µM |
| N‐ [2‐(1H‐imidazol‐4‐yl)ethylamino]pyrazine [4 a] | – | – | – | – | – | – | – | – | – | – | – | – | – | – | – | – | IC50 (J774.2 macrophages; [11]): 21.9 ± 1.5 µM; IC50 (Vero cells; [12]): 31 ± 2.6 µM |

Source: PMC9298202 (Chemmedchem, 2021)
